Measurements published in publication PMC8904266 (Drug Design, Development and Therapy, 2022).
Values joined by “and” are separate entries in the source; they are usually repeats but may differ in a detail not shown here. Identical values can stand only once.

How the values were obtained:
[1] = system: WISH normal cell line; assay: Cytotoxic effect against normal cell line; type: cell-based; conditions: read-out: IC50 WISH
[2] = system: MDA breast cancer cells; assay: In vitro antitumor MTT assay, MDA; type: cell-based, human; conditions: for IC50: Homo sapiens, 24 h, read-out: IC50 MDA; for selectivity index to MDA: WISH versus MDA
Outline: (§1)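 ATCC cell lines grown in RPMI-1640 with 10% FBS, penicillin/streptomycin, at 37 °C and 5% CO2. Seeded at 1.0×10^4 cells/well for 48 h, then treated 24 h with a range of test compound concentrations. MTT (5 mg/mL solution) added for 4 h; formazan dissolved in DMSO and read at 570 nm. IC50 from percent viability; mean ± S.D. of three separate experiments.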

[3] = system: A549 lung cancer cells; assay: In vitro antitumor MTT assay, A549; type: cell-based, human; conditions: for IC50: Homo sapiens, A549, 24 h, read-out: IC50 A549; for selectivity index to A549: WISH versus A549
Outline: as §1

[4] = system: Caco-2 colon cancer cells; assay: In vitro antitumor MTT assay, Caco-2; type: cell-based, human; conditions: Homo sapiens, Caco-2, 24 h, read-out: IC50 Caco-2
Outline: as §1

[5] = system: Bcl-2; assay: Western blot analysis, Bcl-2; type: cell-based, human; conditions: HepG-2, 9.52 µM, 48 h
Outline: (§2)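 HepG-2 treated 48 h with 9.52 µM test compound or DMSO control. Lysed at pH 7.4 (Tris, EDTA, EGTA, NaCl, NP-40, Triton X-100, protease/phosphatase inhibitors), freeze-thawed at −80 °C, sonicated and centrifuged. 30 µg protein run on SDS-PAGE and blotted to PVDF. Primary antibody 1:1000 overnight at 4 °C; HRP secondary 1:2000. ECL detection; bands normalized to β-actin, control set to 1; mean ± SEM, n=3.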

[6] = system: HepG-2 hepatoma cells; assay: In vitro antitumor MTT assay, HepG-2; type: cell-based, human; conditions: for selectivity index to HepG-2: WISH versus HepG-2; for IC50: read-out: IC50 HepG-2, MTT, 24 h treatment, mean of three experiments
Outline: as §1

[7] = system: BAX; assay: Western blot analysis, BAX; type: cell-based, human; conditions: HepG-2, 9.52 µM, 48 h
Outline: as §2

[8] = molecular target: VEGFR-2 kinase (Homo sapiens, UniProt P35968); assay: biochemical; conditions: VEGFR-2, IC50, VEGFR-2 Kinase Assay Kit (BPS-Bioscience), luminescence
[9] = system: caspase-3; assay: Western blot analysis, caspase-3; type: cell-based, human; conditions: HepG-2, 9.52 µM, 48 h
Outline: as §2

[10] = system: BAX/Bcl-2 ratio; assay: Western blot analysis, BAX/Bcl-2 ratio; type: cell-based, human; conditions: HepG-2, 9.52 µM, 48 h
Outline: as §2

[11] = system: HepG-2 cells; assay: Annexin V-FITC/PI apoptosis assay; type: cell-based, human
Outline: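 HepG-2 cells seeded and incubated 24 h, then exposed to test compound at 9.52 µM. Harvested cells washed 3× in PBS, […] double-stained with Annexin V-FITC/propidium iodide for 20 min in the dark. Early/late apoptotic and necrotic fractions measured by flow cytometry. Mean ± SEM of 3 experiments; unpaired t-test versus untreated control.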

[12] = system: HepG-2 cells; assay: Cell cycle analysis; type: cell-based, human; conditions: HepG-2, 9.52 µM, 48 h
[13] = In vitro antitumor MTT assay, Caco-2; type: cell-based, human; conditions: human, Caco-2
Outline: as §1

[14] = system: p53; assay: Western blot analysis, p53; type: cell-based, human; conditions: 48 h
Outline: as §2

Sequence of VEGFR-2 kinase (P35968 20-1356): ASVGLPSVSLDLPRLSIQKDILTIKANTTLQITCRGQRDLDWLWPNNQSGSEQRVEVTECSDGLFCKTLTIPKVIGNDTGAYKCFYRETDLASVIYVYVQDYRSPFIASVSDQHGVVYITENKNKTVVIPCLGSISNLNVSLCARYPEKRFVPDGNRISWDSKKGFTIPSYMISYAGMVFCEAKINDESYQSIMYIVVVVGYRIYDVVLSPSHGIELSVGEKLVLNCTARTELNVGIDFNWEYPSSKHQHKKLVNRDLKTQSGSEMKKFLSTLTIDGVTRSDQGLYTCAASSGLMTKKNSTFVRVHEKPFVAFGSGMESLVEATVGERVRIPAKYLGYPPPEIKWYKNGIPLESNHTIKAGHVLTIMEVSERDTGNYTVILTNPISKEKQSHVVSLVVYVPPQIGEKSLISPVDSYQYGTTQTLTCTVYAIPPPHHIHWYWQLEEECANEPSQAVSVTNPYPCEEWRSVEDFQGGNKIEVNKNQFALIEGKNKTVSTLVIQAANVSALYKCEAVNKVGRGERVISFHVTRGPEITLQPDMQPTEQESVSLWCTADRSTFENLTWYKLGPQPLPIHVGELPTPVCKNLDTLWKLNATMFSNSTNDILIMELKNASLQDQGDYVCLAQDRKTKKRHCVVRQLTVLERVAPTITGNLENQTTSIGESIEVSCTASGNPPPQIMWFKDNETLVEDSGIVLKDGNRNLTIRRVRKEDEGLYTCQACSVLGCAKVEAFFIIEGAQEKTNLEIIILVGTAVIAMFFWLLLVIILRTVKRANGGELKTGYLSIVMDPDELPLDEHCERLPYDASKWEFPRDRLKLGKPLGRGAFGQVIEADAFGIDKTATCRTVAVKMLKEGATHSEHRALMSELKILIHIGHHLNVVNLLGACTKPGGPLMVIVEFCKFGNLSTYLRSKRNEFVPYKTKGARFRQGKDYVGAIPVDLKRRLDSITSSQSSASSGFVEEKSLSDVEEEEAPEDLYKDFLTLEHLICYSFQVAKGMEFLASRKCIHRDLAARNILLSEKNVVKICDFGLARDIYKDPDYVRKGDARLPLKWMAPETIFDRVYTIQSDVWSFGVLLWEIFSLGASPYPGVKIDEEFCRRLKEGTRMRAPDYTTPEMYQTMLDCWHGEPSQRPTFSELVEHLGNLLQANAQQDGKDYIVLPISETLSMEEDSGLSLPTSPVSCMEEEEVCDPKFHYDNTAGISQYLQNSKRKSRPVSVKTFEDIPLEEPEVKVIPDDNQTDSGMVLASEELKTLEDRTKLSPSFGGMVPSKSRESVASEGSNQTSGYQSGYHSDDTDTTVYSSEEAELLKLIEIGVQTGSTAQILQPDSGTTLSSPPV

In the case of CC(=O)c1ccc(NC(=O)CN2CCN(c3nc4ccccc4nc3Cl)CC2)cc1 [Compound 10f, N-(4-acetylphenyl)-2-(4-(3-chloroquinoxalin-2-yl)piperazin-1-yl)acetamide], the IC50 [1] is reported as 65.5 µM, the IC50 [2] is reported as 16.1 µM and the IC50 [3] is reported as 10.3 µM. For the same compound, the IC50 [4] was 28.4 µM.

With O=C(CN1CCN(c2nc3ccccc3nc2Cl)CC1)NCc1ccccc1 [Compound 11, N-benzyl-2-(4-(3-chloroquinoxalin-2-yl)piperazin-1-yl)acetamide] the IC50 [1] was 129 µM, the “Bcl-2 expression level compared to control” value ([5]; in words) was “decreased to half” and the “Protein Level (Normalized to β-Actin) Bcl-2” value ([5]; control set to 1, mean ± SEM) was 0.50 ± 0.03. The “selectivity index to HepG-2” value [6] was 13.57, the “BAX protein expression level compared to control” value ([7]; in words) was “double increase” and the “Protein Level (Normalized to β-Actin) BAX” value ([7]; control set to 1, mean ± SEM) was 2.16 ± 0.22. The IC50 [2] was 11.5 µM, the “selectivity index to MDA” value [2] was 11.22 and the IC50 [8] was 0.19 µM and 0.192 µM. For the same compound, the “increase in caspase-3 level compared to untreated cells” value [9] was 2.3 fold, the “Protein Level (Normalized to β-Actin) Caspases-3” value ([9]; control set to 1, mean ± SEM) was 2.32 ± 0.11 and the “increase in BAX/Bcl-2 ratio compared to control” value [10] was 4 fold. The “Protein Level (Normalized to β-Actin) BAX/Bcl-2 Ratio” value ([10]; control set to 1, mean ± SEM) was 4.25 ± 0.47, the “increase of early apoptosis rate compared to control” value ([11]; HepG-2, 9.52 µM) was “about 9 fold” and the “increase of late apoptosis compared to control” value ([11]; HepG-2, 9.52 µM) was 3 fold. The Necrosis ([11]; HepG-2, 9.52 µM, 48 h, control 0.11, mean ± SEM) was 0.17 ± 0.01, the “Apoptosis, Late” value ([11]; HepG-2, 9.52 µM, 48 h, control 0.13, mean ± SEM) was 0.38 ± 0.09 and the “Apoptosis, Early” value ([11]; HepG-2, 9.52 µM, 48 h, control 4.75, mean ± SEM) was 43.60% and 43.60 ± 4.16 %. The “effect on HepG-2 necrosis” value ([11]; HepG-2, 9.52 µM, in words) was “weak effect”, the viability at 9.52 µM ([11]; Homo sapiens, HepG2, 48 h, read-out: Viable cells) was 56 ± 4.19% and the IC50 [3] was 10.6 µM. For the same compound, the “selectivity index to A549” value [3] was 12.18, the “cell accumulation in the G2/M phase” value ([12]; control 15.16%) was 25.22% and the “cell accumulation rate at S phase” value ([12]; control 20.14%) was 46.10%. For the same compound, the “cell accumulation percentage in phase G1” value ([12]; control 63.18%) was 27.37%, the IC50 [4] was 12.5 µM and the selectivity ratio at 24 h [13] was 10.4. The “increase in P53 expression compared to control” value ([14]; HepG-2, 9.52 µM (IC50 value)) was 3 fold and the “Protein Level (Normalized to β-Actin) P53” value ([14]; HepG-2, 9.52 µM, control set to 1, mean ± SEM) was 3.07 ± 0.24.

CC(=O)c1ccc(NC(=O)CN2CCN(c3nc4ccccc4[nH]c3=O)CC2)cc1 [Compound 13f, N-(4-acetylphenyl)-2-(4-(3-oxo-3,4-dihydroquinoxalin-2-yl)piperazin-1-yl)acetamide] showed an IC50 [1] of 54.8 µM, an IC50 [6] of 8.4 µM and an IC50 [2] of 16.4 µM. It also gave an IC50 [8] of 0.465 ± 0.046 µM, an IC50 [3] of 11.3 µM and an IC50 [4] of 9.01 µM.

Compound O=C(CN1CCN(c2nc3ccccc3[nH]c2=O)CC1)Nc1ccccc1 [Compound 13a, 2-(4-(3-oxo-3,4-dihydroquinoxalin-2-yl)piperazin-1-yl)-N-phenylacetamide] has an IC50 [1] of 106 µM, an IC50 [2] of 17.9 µM and an IC50 [8] of 0.258 ± 0.023 µM. For the same compound, the IC50 [3] was 11.2 µM and the IC50 [4] was 13.2 µM.

Work on O=C(CN1CCN(c2nc3ccccc3[nH]c2=O)CC1)Nc1ccc(F)cc1 [Compound 13d, N-(4-fluorophenyl)-2-(4-(3-oxo-3,4-dihydroquinoxalin-2-yl)piperazin-1-yl)acetamide] yielded an IC50 [1] of 60.5 µM, an IC50 [6] of 8.35 µM and an IC50 [2] of 14.4 µM. The IC50 [8] was 0.602 ± 0.048 µM, the IC50 [3] was 13.4 µM and the IC50 [4] was 13 µM.

With COc1ccc(NC(=O)CN2CCN(c3nc4ccccc4nc3Cl)CC2)cc1 [Compound 10b, 2-(4-(3-chloroquinoxalin-2-yl)piperazin-1-yl)-N-(4-methoxyphenyl)acetamide] the IC50 [1] was 45.7 µM, the IC50 [2] was 11.6 µM and the IC50 [3] was 6.48 µM. The IC50 [4] was 14.6 µM.

Work on CNC(=O)c1cc(Oc2ccc(NC(=O)Nc3ccc(Cl)c(C(F)(F)F)c3)cc2)ccn1 [Sorafenib, reference compound] yielded an IC50 [2] of 10.8 µM, an IC50 [3] of 14.1 µM and an IC50 [4] of 9.25 µM.

O=C(CN1CCN(c2nc3ccccc3[nH]c2=O)CC1)Nc1ccc(Cl)cc1 [Compound 13c, N-(4-chlorophenyl)-2-(4-(3-oxo-3,4-dihydroquinoxalin-2-yl)piperazin-1-yl)acetamide] gave an IC50 [1] of 42.1 µM, an IC50 [2] of 12.1 µM and an IC50 [3] of 12.8 µM. The IC50 [4] was 9.05 µM.

O=C(CN1CCN(c2nc3ccccc3nc2Cl)CC1)Nc1ccc(Cl)cc1 [Compound 10c, N-(4-chlorophenyl)-2-(4-(3-chloroquinoxalin-2-yl)piperazin-1-yl)acetamide] gave an IC50 [1] of 48 µM, an IC50 [2] of 11.3 µM and an IC50 [3] of 9.57 µM. The IC50 [4] was 9.42 µM.

Compound O=C(CN1CCN(c2nc3ccccc3[nH]c2=O)CC1)Nc1ccc([N+](=O)[O-])cc1 [Compound 13g, N-(4-nitrophenyl)-2-(4-(3-oxo-3,4-dihydroquinoxalin-2-yl)piperazin-1-yl)acetamide] has an IC50 [1] of 38.6 µM, an IC50 [2] of 24.6 µM and an IC50 [3] of 10.5 µM. It also gave an IC50 [4] of 19.4 µM.

In the case of O=C(CN1CCN(c2nc3ccccc3nc2Cl)CC1)Nc1ccc(F)cc1 [Compound 10d, 2-(4-(3-chloroquinoxalin-2-yl)piperazin-1-yl)-N-(4-fluorophenyl)acetamide], the IC50 [1] is reported as 82.2 µM, the IC50 [2] is reported as 16.6 µM and the IC50 [3] is reported as 10.9 µM. For the same compound, the IC50 [4] was 32.8 µM.

With O=C(CN1CCN(c2nc3ccccc3[nH]c2=O)CC1)NCc1ccccc1 [Compound 14, N-benzyl-2-(4-(3-oxo-3,4-dihydroquinoxalin-2-yl)piperazin-1-yl)acetamide] the IC50 [1] was 35.7 µM, the IC50 [2] was 20 µM and the IC50 [3] was 14.7 µM. The IC50 [4] was 16.6 µM.

Work on O=C(CN1CCN(c2nc3ccccc3nc2Cl)CC1)Nc1ccccc1 [Compound 10a, 2-(4-(3-chloroquinoxalin-2-yl)piperazin-1-yl)-N-phenylacetamide] yielded an IC50 [1] of 30.5 µM, an IC50 [2] of 14.4 µM and an IC50 [3] of 9.03 µM. It also gave an IC50 [4] of 14.2 µM.

O=C(CN1CCN(c2nc3ccccc3nc2Cl)CC1)Nc1ccc([N+](=O)[O-])cc1 [Compound 10g, 2-(4-(3-chloroquinoxalin-2-yl)piperazin-1-yl)-N-(4-nitrophenyl)acetamide] showed an IC50 [1] of 85 µM, an IC50 [2] of 10.5 µM and an IC50 [8] of 0.332 ± 0.028 µM. The IC50 [3] was 8.36 µM and the IC50 [4] was 15.9 µM.

For Cc1ccc(NC(=O)CN2CCN(c3nc4ccccc4[nH]c3=O)CC2)cc1 [Compound 13e, 2-(4-(3-oxo-3,4-dihydroquinoxalin-2-yl)piperazin-1-yl)-N-(p-tolyl)acetamide], the IC50 [1] was 39.6 µM, the IC50 [2] was 18.5 µM and the IC50 [3] was 12.6 µM. For the same compound, the IC50 [4] was 14.3 µM.

In the case of COc1ccc(NC(=O)CN2CCN(c3nc4ccccc4[nH]c3=O)CC2)cc1 [Compound 13b, N-(4-methoxyphenyl)-2-(4-(3-oxo-3,4-dihydroquinoxalin-2-yl)piperazin-1-yl)acetamide], the IC50 [1] is reported as 109 µM, the “selectivity index to HepG-2” value [6] is reported as 12.35 and the IC50 [6] is reported as 8.83 µM. For the same compound, the IC50 [2] was 14.7 µM, the “selectivity index to MDA” value [2] was 7.40 and the IC50 [8] was 0.471 ± 0.034 µM. For the same compound, the IC50 [3] was 11 µM, the “selectivity index to A549” value [3] was 9.94 and the IC50 [4] was 10.5 µM. For the same compound, the selectivity ratio at 24 h [13] was 10.4.

For Cc1ccc(NC(=O)CN2CCN(c3nc4ccccc4nc3Cl)CC2)cc1 [Compound 10e, 2-(4-(3-chloroquinoxalin-2-yl)piperazin-1-yl)-N-(p-tolyl)acetamide], the IC50 [1] was 106 µM, the “selectivity index to HepG-2” value [6] was 13.17 and the IC50 [2] was 14.3 µM. The “selectivity index to MDA” value [2] was 7.43, the IC50 [8] was 0.241 ± 0.021 µM and the IC50 [3] was 11.6 µM. The “selectivity index to A549” value [3] was 9.18, the IC50 [4] was 16.3 µM and the selectivity ratio at 24 h [13] was 6.51.
